The values below come from ChEMBL document CHEMBL3600326, “Discovery of potent α1L-adrenoceptor agonists: Design and synthesis of bicyclic derivatives” (Bioorg Med Chem Lett, 2015).

One experiment deals with CHO. The experiment can be described thus: (§1) Agonist activity at human alpha1L-adrenoceptor expressed in CHO cells co-expressing CRELD1alpha assessed as induction of calcium mobilization after 60 mins by fluorometric imaging plate reader assay. It is filed as cell-based.
Details: not given
Put shortly:
(§2)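 CHO cells (α1L-dominant) expressing human α1A-AR plus human CRELD1α were plated and grown overnight at 37°C under CO2. Cells were loaded with Calcium 5 indicator dye for 60 min at 37°C, then calcium influx was read by FLIPR. Activity is expressed as EC50 relative to the noradrenaline EC50.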
For orientation: A change in cytosolic calcium serves as a functional read-out for many receptors and channels.
In the case of `Cc1c(CC2=NCCN2)cccc1C(C)C`, the Activity is 36%.

With `Cc1ccc(Cl)cc1CC1=NCCN1`, the Activity is 0%.

Tested on in a further experiment: not listed separately
The description is as §1. The conditions noted are these: 1 h. It is filed as cell-based. An outline of the steps: as §2
In general, EC50 refers to the concentration that produces a half-maximal response. Consider `NC[C@H](O)c1ccc(O)c(O)c1`, for which the concentration giving a half-maximal response (EC50) stood at 1020 nM.

A further experiment is filed under the species Rattus norvegicus. The experiment is described as follows: Agonist activity at alpha1L-adrenoceptor in Wistar rat isolated bladder neck assessed as induction of muscle contraction.
Details: not given
An outline of the steps:
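Male Wistar rats anaesthetised with sodium pentobarbital (50 mg/kg) and killed. Bladder neck was isolated and cleaned in modified Krebs-Henseleit solution gassed with 95% O2/5% CO2. Strips were mounted in organ baths of the same solution at 37°C. Contraction was recorded across increasing doses, with noradrenaline as reference agonist.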
As to `CC(C)c1cc(Cl)cc2c1NCCC2C1=NCCN1` (stereo not given), the Activity entry was “Dose-dependent effect”.

Another experiment concerns CHO. The experiment is described as follows: Agonist activity at human alpha1L-adrenoceptor expressed in CHO cells co-expressing CRELD1alpha assessed as induction of calcium mobilization after 60 mins by fluorometric imaging plate reader assay relative to control noradrenaline. It is filed as cell-based.
Details: not given
Put shortly:
as §2
On to `CC1(C)CCCc2c(CC3=NCCN3)cc(Cl)cc21`, for which the Ratio came out at 0.028.

With `Clc1cc(CC2=NCCN2)c2c(c1)C1(CCC2)CC1`, the Ratio amounted to 0.025.

Consider `CC1CCCc2c(CC3=NCCN3)cc(Cl)cc21` (stereo not given), for which the Ratio is 0.063.

As for `CC(C)c1cc(Cl)cc2c1CCCC2C1=NCCN1` (stereo not given), the Ratio was 0.024.

For the compound `CC(C)c1cc(Cl)cc(CC2=NCCN2)c1`, the Ratio came out at 0.52.

With `Clc1cc(CC2=NCCN2)c2c(c1)C1(CCO2)CC1`, the Ratio is 0.088.

For the compound `Cc1c(CC2=NCCN2)cc(Cl)cc1C(C)C`, the Ratio came out at 0.043.

Take `CC1(C)CCc2c(CC3=NCCN3)cc(Cl)cc21`: the Ratio was 0.12.

As for `CC(C)c1cc(Cl)cc2c1CCC2C1=NCCN1` (stereo not given), the Ratio worked out at 0.08.

For `CC(C)c1cc(Cl)cc2c1NCCC2C1=NCCN1` (stereo not given), the Ratio was determined as 0.0028.

Consider `CC(C)c1cc(Cl)cc2c1OCCC2C1=NCCN1` (stereo not given), for which the Ratio was found to be 0.014.
